The record followed here is ChEMBL document CHEMBL1138764, “Resistance-modifying agents. 11.(1) Pyrimido[5,4-d]pyrimidine modulators of antitumor drug activity. Synthesis and structure-activity relationships for nucleoside transport inhibition and binding to alpha1-acid glycoprotein” (J Med Chem, 2004).

Assay [1] concerns L1210. The assay can be described thus: Inhibition of [3H]thymidine uptake in L1210 cells at 10 uM. In kind it is functional. Particulars: Mus musculus. In a few lines:
(§1)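 ³H-thymidine uptake into L1210 leukaemia cells measured by a modified rapid-mixing technique with inhibitor-stop. Values are mean ± SD of three or more separate determinations. IC50 is interpolated from concentration–inhibition curves.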

The subject of assay [2] is L1210. In words: Tested for the reduction in inhibition of [3H]-thymidine uptake in L1210 cells in the presence of 5 mg/mL human AGP; NS, no significant reduction in inhibition by AGP. The settings on record: Mus musculus. It counts as functional, cell-based. In a few lines: (§2)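 Rapid-mixing, inhibitor-stop ³H-thymidine uptake into L1210 leukaemia cells run with 5 mg/mL human AGP present. Values are mean ± SD of three or more separate determinations. Significance of the difference from inhibition without AGP is taken at p ≤ 0.05.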

Assay [3] concerns L1210. The assay can be described thus: Inhibition of [3H]thymidine uptake in L1210 cells at 1 uM. Particulars: Mus musculus. In kind it is functional. In a few lines: as §1
In assay [4] the test system is L1210. In words: Inhibition of [3H]thymidine uptake in L1210 cells. In kind it is functional, cell-based. Particulars: Mus musculus. In a few lines:
as §1

For assay [5], the system named is L1210. In words: Tested for the reduction in inhibition of [3H]thymidine uptake in L1210 cells in the presence of 5 mg/mL human AGP. In kind it is functional, Mus musculus. The method, boiled down:
as §2

Assay [6] concerns L1210. In words: Inhibition of [3H]-thymidine uptake in L1210 cells in the presence of 5 mg/mL human AGP at 10 uM. It counts as functional, Mus musculus. In a few lines: as §2
In assay [7] the test system is L1210. The assay can be described thus: Inhibition of [3H]thymidine uptake in L1210 cells in the presence of 5 mg/mL human AGP at 1 uM. In kind it is functional, Mus musculus. In a few lines:
as §2

Assay [8] deals with L1210. The assay can be described thus: Compound was tested (100 uM) for the inhibition of [3H]thymidine uptake in L1210 cells in the presence of 5 mg/mL human AGP. It counts as functional, Mus musculus. In a few lines: as §2
For assay [9], the system named is L1210. The assay can be described thus: Compound was tested for the inhibition of [3H]thymidine uptake in L1210 cells at 100 uM. In kind it is functional. The settings on record: Mus musculus. In a few lines:
as §1

Assay [10] relates to L1210. The assay can be described thus: Compound was tested for the inhibition of [3H]thymidine uptake in L1210 cells at 0.1 uM. It counts as functional. The settings on record: Mus musculus. The method, boiled down:
as §1

The test system of assay [11] is L1210. The assay can be described thus: Compound was tested for the inhibition of [3H]thymidine uptake in L1210 cells at 3 uM. In kind it is functional. The settings on record: Mus musculus. The method, boiled down:
as §1

In general, inhibition refers to the change of the read-out against control, counted positive when it falls. Read a low inhibition as a response near the control. What is called IC50 is the concentration that inhibits the measured activity by half. The low end stands for greater potency in that assay, the high end for weaker potency in that assay. As a reminder, the Inhibition is the relative decrease from the control value, in per cent.

For the molecule `COc1ccc(CNc2nc(OCCO)nc3c(NCc4ccc(OC)cc4)nc(OCCO)nc23)cc1`, the inhibition at 10 µM in the assay on L1210 [1] came to 88%. Besides, in the assay on L1210 [2], the Reduction entry is “No significant reduction in inhibition”. Also, in the assay with L1210 [3], at 1 µM the inhibition was 40%. For the same molecule, the IC50 with L1210 [4] is 670 nM.
`OCCN(CCO)c1nc(NCc2ccccc2)c2nc(N(CCO)CCO)nc(NCc3ccccc3)c2n1`: the Reduction in the assay on L1210 [5] was 44%. The Inhibition with L1210 [6] amounted to 75%; with L1210 [7] it was 21%. Testing at 10 µM with L1210 [1] gave an inhibition of 91%. Testing at 1 µM in the assay with L1210 [3] gave an inhibition of 51%. Also, half-maximal inhibition in the assay on L1210 [4] (IC50) was put at 600 nM.
In turn, `CC(O)CNc1nc(NCc2ccc3c(c2)OCO3)c2nc(NCC(C)O)nc(NCc3ccc4c(c3)OCO4)c2n1` (configuration not stated) registered an inhibition at 10 µM with L1210 [1] of 90%. Further, the Reduction result with L1210 [2] was “No significant reduction in inhibition”. Further, the inhibition at 1 µM in the assay on L1210 [3] was found to be 69%. The Inhibition in the assay with L1210 [7] amounted to 64%. This molecule came in with an IC50 with L1210 [4] of 260 nM.
In the case of `COCC(COc1nc(N2CCCCC2)c2nc(OCC(COC)OC)nc(N3CCCCC3)c2n1)OC` (configuration not stated), the Reduction in the assay on L1210 [5] came to 36%. The Inhibition with L1210 [6] is recorded as 56%. Further, the inhibition at 10 µM in the assay on L1210 [1] was found to be 87%. Testing at 1 µM with L1210 [3] gave an inhibition of 38%. The molecule further came in with an IC50 with L1210 [4] of 1880 nM.
On the same counts, the results for `CC1(C)OC[C@H](COc2nc(N3CCCCC3)c3nc(OC[C@H]4COC(C)(C)O4)nc(N4CCCCC4)c3n2)O1` are 29%, 62%, 87%, 47% and 1100 nM.
As for `OCC(O)COc1nc(N2CCCCC2)c2nc(OCC(O)CO)nc(N3CCCCC3)c2n1` (configuration not stated), the Inhibition with L1210 [6] came to 34%; in the assay with L1210 [8] it was 80%. In the assay on L1210 [1], this molecule gave an inhibition at 10 µM of 32%. In addition, the Reduction result in the assay with L1210 [2] was “No significant reduction in inhibition”. Besides, the inhibition at 100 µM with L1210 [9] is 83%.
Regarding `COc1ccc(CN(C)c2nc(OCCO)nc3c(N(C)Cc4ccc(OC)cc4)nc(OCCO)nc23)cc1`, the inhibition at 0.1 µM in the assay with L1210 [10] worked out at 27%. The Reduction with L1210 [5] is 77%. The molecule further had an inhibition at 1 µM in the assay with L1210 [3] of 74%. The Inhibition in the assay on L1210 [7] was determined as 17%. Besides, in the assay with L1210 [4], the IC50 was 430 nM.
As for `OCC(O)CNc1nc(N2CCCCC2)c2nc(NCC(O)CO)nc(N3CCCCC3)c2n1` (configuration not stated), the Reduction in the assay on L1210 [5] is recorded as 64%. Besides, the Inhibition in the assay on L1210 [6] is recorded as 20%. In the assay with L1210 [1], this molecule yielded an inhibition at 10 µM of 55%. For the same molecule, in the assay on L1210 [3], 1 µM produced 18% inhibition. Moreover, the half-maximal inhibitory concentration (IC50) with L1210 [4] came out at 3700 nM.
For the molecule `COc1ccc(CNc2nc(NCCO)nc3c(NCc4ccc(OC)c(OC)c4)nc(NCCO)nc23)cc1OC`, in the assay on L1210 [10], the inhibition at 0.1 µM is 29%. Also, the Reduction in the assay with L1210 [5] is 23%. Moreover, testing at 1 µM in the assay on L1210 [3] gave an inhibition of 62%. In addition, the Inhibition in the assay with L1210 [7] turned out to be 44%. Moreover, the half-inhibitory concentration (IC50) with L1210 [4] amounted to 500 nM.
`CC1(C)OC[C@@H](COc2nc(N3CCCCC3)c3nc(OC[C@@H]4COC(C)(C)O4)nc(N4CCCCC4)c3n2)O1`: the inhibition at 10 µM in the assay with L1210 [1] turned out to be 100%. In the assay on L1210 [11], this molecule registered an inhibition at 3 µM of 76%.
Regarding `OCC(O)COc1nc(N2CCCCC2)c2nc(OC[C@@H](O)CO)nc(N3CCCCC3)c2n1` (some centres not stated), the Reduction with L1210 [5] is listed as 22%. For the same molecule, the Inhibition in the assay with L1210 [6] is listed as 29%. In the assay on L1210 [1], this molecule gave an inhibition at 10 µM of 37%. In the assay with L1210 [9], this molecule showed an inhibition at 100 µM of 91%. Moreover, half-maximal inhibition in the assay with L1210 [4] (IC50) was put at 8800 nM.
Turning to `COc1ccc(CNc2nc(NCC(C)O)nc3c(NCc4ccc(OC)cc4)nc(NCC(C)O)nc23)cc1` (configuration not stated), in the assay on L1210 [10], testing at 0.1 µM gave an inhibition of 21%. Besides, the Reduction with L1210 [5] amounted to 45%. Also, in the assay on L1210 [3], testing at 1 µM gave an inhibition of 58%. Also, the Inhibition in the assay on L1210 [7] was 32%. This molecule displayed an IC50 in the assay with L1210 [4] of 700 nM.
